Assays:
[1] = system: menin and MLL-AF9 at the Hoxa9 locus; experiment: ChIP at the Hoxa9 locus in MLL-AF9 transduced BMC; assay type: cell-based, mouse; conditions: 12.5 μM
Method in brief: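 ChIP used BMC exposed to the test compound at 12.5 μM or to DMSO. Antibodies were against menin and AF9, with IgG as control. Enrichment was read at two sites in the Hoxa9 promoter region. Duplicate samples, mean ± s.d.; two experiments.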

E2A-HLF transformed BMC [2] = experiment: Methylcellulose colony formation assay, E2A-HLF transformed BMC; assay type: cell-based, mouse
Method in brief: (§1)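 Transduced BMC were plated at 5×10³ cells/ml in methylcellulose medium containing 20% IMDM, 1% penicillin/streptomycin, IL-3 and either the test compound or 0.25% DMSO. Colonies were stained with iodonitrotetrazolium chloride (1 mg/ml final, 37 °C, 30 min) and counted. For a second round, unstained colonies were counted, washed out in PBS, and 5×10³ cells were replated in the same medium with compound, then stained and counted.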

HOXA9 [3] = experiment: qRT-PCR of HOXA9 in THP-1 cells; assay type: cell-based, human; conditions: THP-1, 6 days
Method in brief: (§2)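 THP-1 cells in RPMI-1640 with 10% FBS, 1% penicillin/streptomycin and NEAA were treated with the test compound for 6 days. Total RNA (100–1000 ng) was reverse transcribed, and TaqMan qPCR measured human HOXA9 or MEIS1, normalised to 18S rRNA by the comparative Ct method. Duplicates, mean ± s.d.; three experiments.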

menin-MLL-AF9 complex = menin-MLL-AF9 complex (Homo sapiens, UniProt O00255); experiment: Co-immunoprecipitation in HEK293 cells transfected with Flag-MLL-AF9; assay type: cell-based
Method in brief: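 Menin co-precipitating with Flag-MLL-AF9 was detected by Western blot. Untransfected cells controlled for endogenous menin and for absence of MLL-AF9. Menin and MLL-AF9 expression levels were also checked by Western blot.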

MonoMac6 = experiment: Annexin V/PI apoptosis assay, MonoMac6; assay type: cell-based, human; conditions: MonoMac6, 48h
Method in brief: (§3)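 Cells were seeded at 5×10⁵ cells/ml and exposed to the test compound or vehicle (0.25% DMSO final) for 48h at 37 °C in 5% CO₂. 1.5×10⁵ cells were then stained with Annexin V-FITC and propidium iodide in Annexin V binding buffer for 10 min at room temperature in the dark, and analysed by flow cytometry. Three experiments in triplicate; mean and SD.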

[4] = system: CD11b expression in THP-1 cells; experiment: CD11b expression by flow cytometry, THP-1; assay type: cell-based, human; conditions: THP-1, 6 days of treatment
E2A-HLF transduced BMC = experiment: MTT cell viability assay, E2A-HLF transduced BMC; assay type: cell-based, mouse
Method in brief: (§4)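 Retrovirally transduced mouse bone marrow cells were grown in IMDM with 15% FBS, 1% penicillin/streptomycin and IL-3. Growth inhibition by the test compound was measured by MTT viability assay. Quadruplicates, mean ± s.d.; three experiments.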

MLL-ENL transformed BMC = experiment: Differentiation by morphology, MLL-ENL transformed BMC; assay type: cell-based, mouse
Meis1 [5] = experiment: Quantitative RT-PCR of Meis1 in MLL-AF9 transduced BMC; assay type: cell-based, mouse; conditions: 6 days
[6] = system: CD11b expression in MLL-AF9 transformed BMC; experiment: CD11b expression by flow cytometry, MLL-AF9 transformed BMC; assay type: cell-based, mouse; conditions: 7 days of treatment
Method in brief: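 BMC were cultured in IMDM with 15% FBS, penicillin/streptomycin and IL-3, and plated at 5×10⁵ cells/ml with the test compound or 0.25% DMSO. Every 48h the medium was changed, viable density restored and compound resupplied. 1.5×10⁵ cells were washed in PBS/1% FBS/0.1% NaN₃, stained with Pacific Blue anti-mouse CD11b (4 °C, 30 min), then Annexin V-FITC/PI, and run on flow cytometry. Triplicates, mean ± s.d.; one-way ANOVA against DMSO; three experiments.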

KOPN-8 (MLL-ENL) = experiment: MTT cell viability assay, KOPN-8; assay type: cell-based, human; conditions: KOPN-8, MTT, 72h
Method in brief: (§5)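 Growth inhibition was read by MTT viability assay, with 72h treatment stated for KOPN-8 and MV4;11. Media: KOPN-8 and ML-2, RPMI-1640 with 10% FBS. MV4;11, RPMI-1640 with 10% FBS, 1% penicillin/streptomycin and NEAA. MonoMac-6, RPMI-1640 with 15% FBS, human insulin, penicillin/streptomycin and NEAA. For KOPN-8 and MV4;11: four samples, mean ± s.d., three experiments.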

wild-type menin = wild-type menin (Homo sapiens, UniProt O00255); experiment: Thermal shift assay, wild-type menin; assay type: binding
E2A-HLF transformed BMC [7] = experiment: Differentiation by morphology, E2A-HLF transformed BMC; assay type: cell-based, mouse
Hoxa9 [8] = experiment: Quantitative RT-PCR of Hoxa9 in MLL-AF9 transduced BMC; assay type: cell-based, mouse; conditions: 6 days
ML-2 (MLL-AF6) = experiment: MTT cell viability assay, ML-2; assay type: cell-based, human; conditions: ML-2, MTT
Method in brief: as §5

MEIS1 [9] = experiment: qRT-PCR of MEIS1 in THP-1 cells; assay type: cell-based, human; conditions: THP-1, 6 days
Method in brief: as §2

MLL-ENL transduced BMC = experiment: MTT cell viability assay, MLL-ENL transduced BMC; assay type: cell-based, mouse
Method in brief: as §4

MV4;11 = experiment: Annexin V/PI apoptosis assay, MV4; assay type: cell-based, human; conditions: MV4;11, 48h
Method in brief: as §3

MV4;11 leukemia cells = experiment: Cell cycle analysis by FACS after PI staining, MV4; assay type: cell-based, human; conditions: MV4;11, PI staining
MLL-AF9 transformed BMC [10] = experiment: Methylcellulose colony formation assay, MLL-AF9 transformed BMC; assay type: cell-based, mouse; conditions: 7 days
Method in brief: as §1

MonoMac6 (MLL-AF9) = experiment: MTT cell viability assay, MonoMac6; assay type: cell-based, human
Method in brief: as §5

MLL-AF9 transformed BMC [11] = experiment: Differentiation by morphology; assay type: cell-based, mouse; conditions: 7 to 10 days, 25 μM
[12] = system: MV4;11 (harboring MLL-AF4); experiment: MTT cell viability assay, MV4; assay type: cell-based, human; conditions: MV4;11, MTT, 72h
Method in brief: as §5

[13] = system: Kasumi-1, ME-1, HAL-01 and REH; experiment: Growth of human acute leukemia cell lines lacking MLL fusions; assay type: cell-based; conditions: low HOXA9: Kasumi-1, ME-1, HAL-01, REH
MLL-AF9 transduced BMC = experiment: MTT cell viability assay, MLL-AF9 transduced BMC; assay type: cell-based, mouse
Method in brief: as §4

Y323K menin mutant = Y323K menin mutant (Homo sapiens, UniProt O00255, Y323K); experiment: Thermal shift assay, Y323K menin mutant; assay type: binding
M278K menin mutant = M278K menin mutant (Homo sapiens, UniProt O00255, M278K); experiment: Thermal shift assay, M278K menin mutant; assay type: binding
Chain of M278K menin mutant (O00255 whole entry M278K): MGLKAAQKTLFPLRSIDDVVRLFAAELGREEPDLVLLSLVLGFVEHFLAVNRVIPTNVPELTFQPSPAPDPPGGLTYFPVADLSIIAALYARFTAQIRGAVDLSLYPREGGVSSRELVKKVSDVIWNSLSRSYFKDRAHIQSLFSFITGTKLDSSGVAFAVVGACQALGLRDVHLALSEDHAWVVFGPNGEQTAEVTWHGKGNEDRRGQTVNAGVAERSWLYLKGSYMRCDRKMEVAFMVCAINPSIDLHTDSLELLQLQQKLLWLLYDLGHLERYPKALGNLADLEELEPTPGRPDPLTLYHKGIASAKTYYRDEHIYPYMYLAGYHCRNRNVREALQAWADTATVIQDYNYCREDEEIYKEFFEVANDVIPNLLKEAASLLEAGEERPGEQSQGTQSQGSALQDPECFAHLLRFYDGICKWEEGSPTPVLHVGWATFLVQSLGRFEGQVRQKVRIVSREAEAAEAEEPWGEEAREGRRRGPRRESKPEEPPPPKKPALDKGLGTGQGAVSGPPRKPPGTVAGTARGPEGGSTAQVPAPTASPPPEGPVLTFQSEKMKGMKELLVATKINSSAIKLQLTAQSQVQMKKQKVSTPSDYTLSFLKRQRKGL

Chain of Y323K menin mutant (O00255 whole entry Y323K): as the sequence (O00255 whole entry M278K) above, with K278M, Y323K counted along it
Chain of menin-MLL-AF9 complex (O00255 whole entry, one chain of several): as the sequence (O00255 whole entry M278K) above, with K278M counted along it
Chain of wild-type menin (O00255 whole entry): as the sequence (O00255 whole entry M278K) above, with K278M counted along it

- binding of menin and MLL-AF9 to the Hoxa9 locus (ChIP) [1]: decreased binding of menin and MLL-AF9
- disruption of the menin-MLL-AF9 complex (co-IP) (menin-MLL-AF9 complex): very efficiently disrupted
- binding to wild-type menin (wild-type menin): clearly observed binding
- GI50 [12]: 9.5 µM
- binding to Y323K menin mutant (Y323K menin mutant): no binding
- binding to M278K menin mutant (M278K menin mutant): no binding
Structure (SMILES): CCCc1cc2c(N3CCN(C4=NCC(C)(C)S4)CC3)ncnc2s1 [MI-2]
- effect on the number, size and morphology of colonies (E2A-HLF transformed BMC [2]): only a limited effect
- expression of HOXA9 (HOXA9 [3]): substantially reduced expression
- Annexin V (+) and Annexin V/PI (+)/(+) cells (apoptosis) (MonoMac6): substantial, and dose-dependent increase
- CD11b positive cells [4]: substantial increase in CD11b positive cells
- GI50 (E2A-HLF transduced BMC): > 50 µM
- differentiation (cell morphology) (MLL-ENL transformed BMC): observed differentiation
- decrease of Meis1 expression level (Meis1 [5]; 12.5 μM): > 80%
- decrease of Meis1 expression level (Meis1 [5]; 25 μM): > 80%
- expression of CD11b [6]: substantially increased
- GI50 (KOPN-8 (MLL-ENL)): 7.2 µM
- differentiation (cell morphology) (E2A-HLF transformed BMC [7]): did not differentiate
- decrease of Hoxa9 expression level (Hoxa9 [8]; 12.5 μM): > 80%
- decrease of Hoxa9 expression level (Hoxa9 [8]; 25 μM): > 80%
- GI50 (ML-2 (MLL-AF6)): 8.7 µM
- expression of MEIS1 (MEIS1 [9]): substantially reduced expression
- GI50 (MLL-ENL transduced BMC): ~5 µM
- Annexin V (+) and Annexin V/PI (+)/(+) cells (apoptosis) (MV4;11): substantial, and dose-dependent increase
- effect on cell cycle progression (MV4;11 leukemia cells): consistent increase in the number of cells in G0/G1 phase
- effect on colony formation (MLL-AF9 transformed BMC [10]): substantially reduced colony formation
- GI50 (MonoMac6 (MLL-AF9)): 18 µM
- differentiation (cell morphology) (MLL-AF9 transformed BMC [11]): substantial changes in morphology, indicative of monocytic differentiation
- effect on proliferation [13]: very limited effect
- GI50 (MLL-AF9 transduced BMC): ~5 µM
